The source made the active and inactive calls. No cut-off for these calls is given here.
Tests used:
MCF7 [1] = assay: Antiproliferative activity against human MCF7 cells assessed as inhibition of cell growth at 4 uM incubated for 72 hrs by MTT assay; type: functional
In short: (§1)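 Cells seeded at 1–4 × 10^4 cells/mL in RPMI 1640 with 10% FBS and 1 mM HEPES, 37 °C, 5% CO2. After 24 h, compounds added at various concentrations for 72 h; controls received 0.1% DMSO. Viable cells measured by MTT. Percent net growth calculated relative to control, correcting for initial absorbance. Mean ± SD (n = 3).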

PC-3 [2] = assay: Antiproliferative activity against human PC-3 cells assessed as inhibition of cell growth at 1 uM incubated for 72 hrs by MTT assay; type: functional; in short: as §1
MCF7 [3] = assay: Antiproliferative activity against human MCF7 cells assessed as inhibition of cell growth incubated for 72 hrs by MTT assay; type: functional, cell-based; conditions: dose 1-10 µM; in short: as §1
MCF7 [4] = assay: Antiproliferative activity against human MCF7 cells assessed as inhibition of cell growth at 10 uM incubated for 72 hrs by MTT assay; type: functional; in short: as §1
PC-3 [5] = assay: Antiproliferative activity against human PC-3 cells assessed as inhibition of cell growth incubated for 72 hrs by MTT assay; type: functional, cell-based; conditions: dose 1-10 µM; in short: as §1
MCF7 [6] = assay: Antiproliferative activity against human MCF7 cells assessed as inhibition of cell growth at 4 to 10 uM incubated for 72 hrs by MTT assay; type: functional, cell-based; conditions: dose 4-10 µM; in short: as §1
PC-3 [7] = assay: Antiproliferative activity against human PC-3 cells assessed as inhibition of cell growth at 10 uM incubated for 72 hrs by MTT assay; type: functional; in short: as §1
PC-3 [8] = assay: Antiproliferative activity against human PC-3 cells assessed as inhibition of cell growth at 4 to 10 uM incubated for 72 hrs by MTT assay; type: functional, cell-based; conditions: dose 4-10 µM; in short: as §1
PC-3 [9] = assay: Antiproliferative activity against human PC-3 cells assessed as inhibition of cell growth at 1 to 10 uM incubated for 72 hrs by MTT assay; type: functional, cell-based; conditions: dose 1-10 µM; in short: as §1
MCF7 [10] = assay: Antiproliferative activity against human MCF7 cells assessed as inhibition of cell growth at 1 to 10 uM incubated for 72 hrs by MTT assay; type: functional, cell-based; conditions: dose 1-10 µM; in short: as §1
MCF7 [11] = assay: Induction of apoptosis in human MCF7 cells assessed as accumulation of cells at subG1 phase at 10 uM incubated for 24 hrs by propidium iodide staining based flow cytometry; type: functional, cell-based
In short: (§2)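 Cells seeded at 2 × 10^4 cells/mL and grown 24 h, then given 10 μM compound or DMSO for 24 h. Harvested cells fixed in 70% ethanol at 4 °C overnight, washed twice with PBS, and treated with 100 μg/mL RNase A (37 °C, 30 min). Stained with 10 μg/mL propidium iodide; cell cycle analysed by flow cytometry.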

MCF7 [12] = assay: Induction of autophagy in human MCF7 cells assessed as increase in LC3-II protein expression at 10 uM incubated for 72 hrs by immunoblotting analysis relative to control; type: functional
In short: (§3)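 Cells seeded at 2 × 10^4 cells/mL and grown 24 h at 37 °C in 5% CO2 in RPMI 1640 with 10% FBS and 1 mM HEPES. They were then treated 72 h with compound at 10 μM or with DMSO control. Whole-cell lysates were made in NP40 buffer, protein measured by BCA, and samples run on SDS-PAGE. LC3 was probed with β-actin as loading control. Control was set to 1.0; mean ± SD, n = 3.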

MCF7 [13] = assay: Induction of cell cycle arrest in human MCF7 cells at 10 uM incubated for 24 hrs by propidium iodide staining based flow cytometry; type: functional; in short: as §2
[14] = molecular target: T1, Retinoic acid receptor RXR-alpha (Homo sapiens) (UniProt P19793); assay: Agonist activity at human RXR-alpha assessed as receptor transactivation at 500 to 20000 nM incubated for 24 hrs by luciferase reporter gene assay; conditions: dose 500-20000 nM
T1 sequence (whole entry): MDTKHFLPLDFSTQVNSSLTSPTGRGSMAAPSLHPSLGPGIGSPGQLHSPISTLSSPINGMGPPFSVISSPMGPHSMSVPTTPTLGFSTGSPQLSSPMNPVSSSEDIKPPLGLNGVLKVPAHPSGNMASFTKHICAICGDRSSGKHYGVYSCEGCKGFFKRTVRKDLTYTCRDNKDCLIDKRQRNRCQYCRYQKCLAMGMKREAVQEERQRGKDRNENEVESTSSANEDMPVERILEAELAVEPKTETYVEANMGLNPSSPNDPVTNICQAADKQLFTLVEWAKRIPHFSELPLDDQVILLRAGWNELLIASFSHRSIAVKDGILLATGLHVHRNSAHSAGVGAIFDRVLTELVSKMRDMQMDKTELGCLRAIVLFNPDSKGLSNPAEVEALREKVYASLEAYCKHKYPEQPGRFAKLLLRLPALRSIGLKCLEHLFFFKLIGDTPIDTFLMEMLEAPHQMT
In short: (§4)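 INDIGO RARα or RXRα reporter cells seeded, then medium containing compound added (0.5, 1, 4, 10, 20 μM); 24 h at 37 °C. Medium removed, luciferase detection reagent added, light emission read. 9-cis-retinoic acid (0.5–500 nM) served as positive control. Three replicate wells per vehicle control; mean ± SD (n = 3).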

[15] = molecular target: T2, Retinoic acid receptor alpha (Homo sapiens) (UniProt P10276); assay: Agonist activity at human RAR-alpha assessed as receptor transactivation at 500 to 20000 nM incubated for 24 hrs by luciferase reporter gene assay; conditions: dose 500-20000 nM; in short: as §4
T2 sequence (whole entry): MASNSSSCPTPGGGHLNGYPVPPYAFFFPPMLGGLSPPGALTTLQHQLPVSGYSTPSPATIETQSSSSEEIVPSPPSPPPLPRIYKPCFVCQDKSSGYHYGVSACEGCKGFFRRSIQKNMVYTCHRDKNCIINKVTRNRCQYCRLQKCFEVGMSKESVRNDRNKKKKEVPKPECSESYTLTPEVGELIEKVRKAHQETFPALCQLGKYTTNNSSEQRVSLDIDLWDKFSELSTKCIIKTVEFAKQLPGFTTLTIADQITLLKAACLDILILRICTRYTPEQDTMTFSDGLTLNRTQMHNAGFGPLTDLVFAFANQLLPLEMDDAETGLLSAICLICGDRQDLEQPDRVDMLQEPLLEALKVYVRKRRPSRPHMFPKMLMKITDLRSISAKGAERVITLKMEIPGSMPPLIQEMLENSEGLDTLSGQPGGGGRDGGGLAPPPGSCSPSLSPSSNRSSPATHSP

PC-3 [16] = assay: Effect in Bcl-2 protein expression in human PC-3 cells at 10 uM incubated for 72 hrs by immunoblotting analysis; type: functional, cell-based
In short: (§5)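 Cells seeded at 2 × 10^4 cells/mL and grown 24 h, then given 10 μM compound or DMSO for 72 h. Whole-cell lysates prepared in NP40 buffer (25 mM Tris-HCl pH 8, 150 mM NaCl, 0.5% NP40, NaF, Na3VO4, protease inhibitors), quantified by BCA. Lysates run on SDS-PAGE and blotted. Probed for Bcl-2, Bcl-xL, ERK/p-ERK, Akt/p-Akt and β-actin. Control set to 1.0; mean ± SD (n = 3).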

PC-3 [17] = assay: Inhibition of Akt phosphorylation in human PC-3 cells assessed as decrease in phosphorylated Akt level at 10 uM incubated for 72 hrs by immunoblotting analysis; type: cell-based; in short: as §5
PC-3 [18] = assay: Induction of autophagy in human PC-3 cells assessed as increase in LC3-II protein expression at 10 uM incubated for 72 hrs by immunoblotting analysis relative to control; type: functional; in short: as §3
PC-3 [19] = assay: Inhibition of ERK phosphorylation in human PC-3 cells at 10 uM incubated for 72 hrs by immunoblotting analysis; type: cell-based; in short: as §5
PC-3 [20] = assay: Induction of cell cycle arrest in human PC-3 cells at 10 uM incubated for 24 hrs by propidium iodide staining based flow cytometry; type: functional; in short: as §2
MCF7 [21] = assay: Inhibition of Akt phosphorylation in human MCF7 cells assessed as decrease in phosphorylated Akt level at 10 uM incubated for 72 hrs by immunoblotting analysis; type: cell-based; in short: as §5
MCF7 [22] = assay: Effect in Bcl-xL protein expression in human MCF7 cells at 10 uM incubated for 72 hrs by immunoblotting analysis; type: functional, cell-based; in short: as §5
MCF7 [23] = assay: Inhibition of ERK phosphorylation in human MCF7 cells at 10 uM incubated for 72 hrs by immunoblotting analysis; type: cell-based; in short: as §5
PC-3 [24] = assay: Effect in Bcl-xL protein expression in human PC-3 cells at 10 uM incubated for 72 hrs by immunoblotting analysis; type: functional, cell-based; in short: as §5
MCF7 [25] = assay: Effect on Bcl-2 protein expression in human MCF7 cells at 10 uM incubated for 72 hrs by immunoblotting analysis; type: functional, cell-based; in short: as §5
PC-3 [26] = assay: Antiproliferative activity against human PC-3 cells assessed as inhibition of cell growth at 4 uM incubated for 72 hrs by MTT assay; type: functional; in short: as §1
PC-3 [27] = assay: Induction of apoptosis in human PC-3 cells assessed as accumulation of cells at subG1 phase at 10 uM incubated for 24 hrs by propidium iodide staining based flow cytometry; type: functional, cell-based; in short: as §2

CCCCCCCCCCNc1ccc(O)cc1
inhibition at 4 µM (MCF7 [1]): 31% | inhibition at 1 µM (PC-3 [2]): 65% | Activity (MCF7 [3]): Dose-Dependent Effect | inhibition at 10 µM (MCF7 [4]): 51% | Activity (PC-3 [5]): Dose-Dependent Effect

CCCCCCCC(=O)Nc1ccc(O)cc1
Activity (MCF7 [6]): inactive | inhibition at 10 µM (PC-3 [7]): 45% | Activity (PC-3 [8]): Active

O=C(O)CCCCCCCCCCCNc1ccc(O)cc1
Activity (PC-3 [9]): inactive | Activity (MCF7 [10]): inactive

O=C(O)CCCCCCC(=O)Nc1ccc(O)cc1
Activity (MCF7 [6]): Active | inhibition at 4 µM (MCF7 [1]): 30% | Activity (PC-3 [8]): inactive

O=C(O)CCCCCCCCCCC(=O)Nc1ccc(O)cc1
Activity (MCF7 [6]): Active | Activity (MCF7 [11]): inactive | inhibition at 4 µM (MCF7 [1]): 40% | fold change (FC) (MCF7 [12]): 1.6 | Activity (MCF7 [13]): inactive | Activity [14]: inactive | Activity [15]: inactive | Activity (PC-3 [16]): inactive | inhibition (PC-3 [17]): 35% | fold change (FC) (PC-3 [18]): 1.5 | inhibition at 10 µM (PC-3 [7]): 70% | inhibition (PC-3 [19]): inactive | Activity (PC-3 [20]): inactive | inhibition (MCF7 [21]): Active | Activity (MCF7 [22]): inactive | inhibition (MCF7 [23]): inactive | Activity (PC-3 [24]): inactive | Activity (MCF7 [25]): inactive | inhibition at 4 µM (PC-3 [26]): 54% | Activity (PC-3 [27]): inactive

COC(=O)CCCCCCCCCCC(=O)Nc1ccc(O)cc1
Activity (MCF7 [10]): inactive | inhibition at 10 µM (PC-3 [7]): 10%

COC(=O)CCCCCCC(=O)Nc1ccc(O)cc1
Activity (MCF7 [10]): inactive

COC(=O)CCCCCCCCCCCNc1ccc(O)cc1
Activity (MCF7 [10]): inactive | inhibition at 10 µM (PC-3 [7]): 10%

O=C(O)CCCCCCCCC(=O)Nc1ccc(O)cc1
Activity (MCF7 [6]): Active | inhibition at 4 µM (MCF7 [1]): 28% | Activity (PC-3 [8]): inactive

COC(=O)CCCCCCCCC(=O)Nc1ccc(O)cc1
Activity (MCF7 [10]): inactive

COC(=O)CCCCCCCCCNc1ccc(O)cc1
Activity (MCF7 [10]): inactive

CCCCCCCCCCCCNc1ccc(O)cc1
inhibition at 4 µM (MCF7 [1]): 61% | inhibition at 1 µM (PC-3 [2]): 91% | Activity (MCF7 [3]): Dose-Dependent Effect | inhibition at 10 µM (MCF7 [4]): 73% | Activity (PC-3 [5]): Dose-Dependent Effect

CCCCCCCCCC(=O)Nc1ccc(O)cc1
Activity (MCF7 [6]): inactive | inhibition at 10 µM (PC-3 [7]): 43% | Activity (PC-3 [8]): Active

CC1=C(/C=C/C(C)=C/C=C/C(C)=C/C(=O)O)C(C)(C)CCC1 [TRETINOIN]
inhibition at 4 µM (MCF7 [1]): 37% | inhibition at 4 µM (PC-3 [26]): 18%

COC(=O)CCCCCCCNc1ccc(O)cc1
Activity (MCF7 [10]): inactive

CCCCCCCCNc1ccc(O)cc1
inhibition at 4 µM (MCF7 [1]): 14% | inhibition at 1 µM (PC-3 [2]): 33% | Activity (MCF7 [3]): Dose-Dependent Effect | inhibition at 10 µM (MCF7 [4]): 45% | Activity (PC-3 [5]): Dose-Dependent Effect

CCCCCCCCCCCC(=O)Nc1ccc(O)cc1
Activity (MCF7 [6]): inactive | inhibition at 10 µM (PC-3 [7]): 24% | Activity (PC-3 [8]): Active

O=C(O)CCCCCCCCCNc1ccc(O)cc1
Activity (PC-3 [9]): inactive | Activity (MCF7 [10]): inactive

O=C(O)CCCCCCCNc1ccc(O)cc1
Activity (PC-3 [9]): inactive | Activity (MCF7 [10]): inactive
